UPR CHOP act: activators of apoptotic CHOP UPR arm, primary screen, cell-based, CHO-CHOP luciferase reporter, luminescence, uHTS; UPR activation; percent of tunicamycin response over DMSO baseline; activation, % at 10 µM; 330,000 compounds, 0.34% hits;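 active = at 10 µM dose, activation of 40% or more, normalized to positive control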;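 note: 100% = tunicamycin at 10 µg/mL and 0% = DMSO alone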
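Assay system: CHO cells with stable CHOP pathway luciferase reporter; Buffer or medium: F12 plus 10% serum; Times: 16-18 h cell attachment, then 6 h compound exposure, 37 °C; Signal: luciferase luminescence; Read-out basis: percent activation relative to tunicamycin control; Control set: tunicamycin high control, DMSO low control.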
VLA-4 inh: inhibition in human VLA-4 binding assay, primary screen, VLA-4 allosteric modulator project, MLPCN library, flow cytometry, VLA-4 expressing cells | Integrin alpha-4 (Homo sapiens), P13612 | ligand binding flow cytometry | inhibition, % (about 7 µM as worked out from the volumes in the protocol) | 330,000 compounds, 0.2% hits; in the data active = inhibition above about 50%
CHOP inhibitor: inhibitors of CHOP promoter induction, primary screen, cell-based, unfolded protein response, luciferase reporter. CHO-K1 CHOP-promoter luciferase, tunicamycin-induced, 15-18 h. 220,000 compounds, 3.8% hits. inhibition, % at 10 µM;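 active = compounds that reduced the stress-induced luciferase reporter signal by more than about 70% of percent inhibition, limit read from the data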;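 note: 0% = tunicamycin plus vehicle and 100% = wells without tunicamycin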
Beta2AR agonist: beta2AR agonists driving receptor internalization, primary screen, cell-based, FAP fluorogen, flow cytometry; response, % (concentration not given with the values); Am2.2-beta2AR cells; Beta-2 adrenergic receptor (Homo sapiens), P07550; 340,000 compounds, 0.43% hits; AID 504454, 2011;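 active = response above a set limit, near 3 SD of response in nonfluorescent compounds, cut at about 42% in these data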
XBP1 UPR activ: activators of adaptive XBP1 UPR arm, primary screen, cell-based, CHO-XBP1 luciferase reporter, luminescence, uHTS | activation, % at 20 µM | 330,000 compounds, 0.33% hits | AID 463104, 2010 | IRE1-XBP1 UPR activation; percent of tunicamycin response, DMSO as zero;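 active = versus positive control, 20 µM dose yields 30% or more activation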;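 note: 100% = tunicamycin at 10 µg/mL and 0% = DMSO only wells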
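Material – CHO cell line with stable XBP1 luciferase reporter · Buffer or medium – F12 plus 10% FBS · Compound – single point, 20 µM final compound, 1% DMSO · Schedule – 16-18 h cell attachment at 37 °C, then 6 h compound exposure · Signal – Steady-Glo luminescence read · Benchmarks – high control tunicamycin 10 µg/mL final, low control DMSO vehicle only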
The depositor's hits bear a star; . = not tested or not shown. This excerpt belongs to a sample that is enriched for hits.

SMILES	UPR CHOP act	VLA-4 inh	CHOP inhibitor	Beta2AR agonist	XBP1 UPR activ
CNC(=S)N1CCN(c2nc(-c3ccc(Cl)cc3)cs2)CC1	3.0	-7.0	.	12.9	-3.9
COc1ccc(S(=O)(=O)Cc2ccc(C(=O)N3CCN(c4cccc(C)c4C)CC3)o2)cc1	-1.5	5.9	71.1*	20.8	-4.8
Cc1ccc(CCNC(=O)CC2Oc3ccc(C)cc3NC2=O)cc1 (centres undefined)	-0.7	0.9	44.4	4.7	0.0
O=C(CSc1nnc(-c2cc3ccccc3cc2O)n1Cc1ccco1)c1ccc(F)cc1	1.3	22.8	84.5*	3.6	1.1
O=S(=O)(NC1CC1)c1ccc(S(=O)(=O)N2CCCc3ccccc32)cc1	-1.8	6.7	73.4*	5.5	-1.1
CCOc1ccc2nc(SCC(=O)Nc3cc(C)on3)c(C)cc2c1	0.3	-4.8	.	12.3	1.8
CN(C(=O)c1ccccc1C(=O)OCC(=O)Nc1ccc(OC(F)F)cc1)c1ccccc1	0.8	13.9	.	-4.0	-0.7
Cc1ccc(NC(=O)C(OC(=O)c2ccc(NC(N)=O)cc2)c2ccccc2)cc1Cl (centres undefined)	0.1	5.3	91.3*	11.2	-2.5
Cc1cc(C(=O)NCC(c2ccco2)N2CCCC2)c2ccccc2n1 (centres undefined)	0.8	-8.6	.	3.7	2.0
CCOc1ccc(-n2c(N)c(-c3nc4ccccc4n3C)c3nc4ccccc4nc32)cc1	26.8	-17.8	92.8*	21.4	21.2
CCN(C[C@H]1N[C@@](Cc2ccccc2)(C(=O)OC)[C@H]2C(=O)N(Cc3ccccc3)C(=O)[C@@H]12)S(=O)(=O)c1ccccc1	0.5	-10.0	.	-5.0	-1.9
C=CCn1c(=O)c2ccccc2n2c(SCC(=O)NCC)nnc12	0.0	-25.1	.	-4.7	0.4
C[C@H](CO)N1C[C@H](C)[C@@H](CN(C)S(=O)(=O)c2ccc(F)cc2)Oc2c(NS(=O)(=O)c3ccccc3)cccc2C1=O	0.7	32.5	.	-1.5	-0.7
CCOC(=O)Cn1c(COc2ccccc2OC)[n+](C)c2ccccc21	-0.3	-1.6	.	-4.1	-2.1
CCOC(=O)C1=C(O)c2ccccc2C(=O)/C1=C\c1ccc(C)cc1	.	.	-28.6	-906.6	.
Cc1ccnc(Nc2nc(-c3ccc(O)cc3)cs2)c1	6.4	7.8	.	1.0	-3.0
CCCC(=O)NC(c1ccc(OC)cc1)c1ccc2cccnc2c1O (centres undefined)	3.0	14.8	82.0*	3.4	4.4
CC(C)CC(c1nnnn1CC1CCCO1)N1CCN(c2cccc(Cl)c2)CC1 (centres undefined)	1.5	5.0	83.0*	-7.5	-4.6
CC(C)(C)C(=O)/C(C#N)=C/c1cccs1	-0.4	3.6	15.9	-0.2	-1.6
Cc1ccc2oc(=O)n(CCCOc3ccccc3C)c2c1	0.7	6.5	81.7*	2.0	3.1
COc1ccccc1OCCNC(=O)CN1C(=O)NC2(CCCC2)C1=O	1.5	.	.	1.2	-2.3
CCCCC1(Cc2ccc([N+](=O)[O-])cc2)C(=O)N(c2ccccc2)N(c2ccccc2)C1=O	13.6	4.7	77.0*	6.3	-0.1
Cc1ccc2c(COC(=O)CNC(=O)c3ccco3)cc(=O)oc2c1C	0.4	19.7	.	5.5	-2.9
O=C(c1cc(-c2cccc(O)c2)on1)N1CCN(C(c2ccccc2)c2ccccc2)CC1	9.4	-3.8	78.0*	15.2	1.8
COc1cc(NC(=O)c2cccnc2)ccc1-c1cc2ccccc2oc1=O	2.3	7.0	76.9*	.	-2.2
COc1ccc(CCNC(=O)CCS(=O)(=O)c2cccc3nsnc23)cc1OC	-0.9	-7.5	78.0*	-2.8	-0.6
O=C(Cn1cncc1-c1ccc([N+](=O)[O-])cc1)Nc1cccc2ccccc12	.	-5.3	92.5*	7.9	.
Cc1occc1C(=O)N/N=C/c1ccc(OCc2ccccc2)cc1	2.4	-7.3	71.2*	4.5	2.2
NC(N)=N/N=C/c1ccc(OCc2ccccc2)c(OCc2ccccc2)c1	62.6*	7.2	.	30.3	0.2
Cc1ccc(S(=O)(=O)/N=C(/Nc2ccc([N+](=O)[O-])cc2[N+](=O)[O-])c2ccccc2)cc1	0.2	0.5	.	4.8	-2.8
